# Source: PubChem
# UCH37 DUB inh = inhibitors of human UCH37 deubiquitinase, primary screen, biochemical, Ub-AMC cleavage, fluorescence. AID 588478, 2011. actives 0.33% (n = 330,000). purified proteasome/UCH37. inhibition, % (no concentration beside the values);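 active = mean inhibition over replicate wells above about 20%, limit read from the data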;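 also: 0% = compound-free wells with enzyme and 100% = wells lacking proteasome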
#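 Material: human UCH37 enzyme supplied as purified proteasome complex / Amount: 0.15 nM proteasome as dispensed / Buffer or medium: pH 7.4 Tris-HCl (50 mM) with ovalbumin, ATP-MgCl2, DTT / Times: preincubation 30 min, reaction 25 min, room temperature / Technique: AMC fluorescence from Ub-AMC cleavage, excitation 355 nm, emission 460 nm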
# Rpn11 inh = Rpn11 (PSMD14) deubiquitinase inhibitors, primary screen, biochemical, fluorescence polarization, uHTS | human 26S proteasome, Ub4-pepOG fluorescence polarization; 20S core pre-blocked with epoxomicin | inhibition, % at 20 µM | actives 0.59% (n = 360,000);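 active = inhibition at 20 µM, scaled to each plate's controls, above about 33%, limit read from the data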
# PLC-gamma1 inh = PLC-gamma1 enzyme inhibitors, primary screen, biochemical, fluorescence, purified enzyme; 1-phosphatidylinositol 4,5-bisphosphate phosphodiesterase gamma-1 (Homo sapiens), P19174; inhibition, % at 12.2 µM; fluorogenic substrate; actives 0.84% (n = 370,000); AID 720700, 2013; in the data active = inhibition above about 9.5%
# Target sequence (P19174 whole entry, looked up): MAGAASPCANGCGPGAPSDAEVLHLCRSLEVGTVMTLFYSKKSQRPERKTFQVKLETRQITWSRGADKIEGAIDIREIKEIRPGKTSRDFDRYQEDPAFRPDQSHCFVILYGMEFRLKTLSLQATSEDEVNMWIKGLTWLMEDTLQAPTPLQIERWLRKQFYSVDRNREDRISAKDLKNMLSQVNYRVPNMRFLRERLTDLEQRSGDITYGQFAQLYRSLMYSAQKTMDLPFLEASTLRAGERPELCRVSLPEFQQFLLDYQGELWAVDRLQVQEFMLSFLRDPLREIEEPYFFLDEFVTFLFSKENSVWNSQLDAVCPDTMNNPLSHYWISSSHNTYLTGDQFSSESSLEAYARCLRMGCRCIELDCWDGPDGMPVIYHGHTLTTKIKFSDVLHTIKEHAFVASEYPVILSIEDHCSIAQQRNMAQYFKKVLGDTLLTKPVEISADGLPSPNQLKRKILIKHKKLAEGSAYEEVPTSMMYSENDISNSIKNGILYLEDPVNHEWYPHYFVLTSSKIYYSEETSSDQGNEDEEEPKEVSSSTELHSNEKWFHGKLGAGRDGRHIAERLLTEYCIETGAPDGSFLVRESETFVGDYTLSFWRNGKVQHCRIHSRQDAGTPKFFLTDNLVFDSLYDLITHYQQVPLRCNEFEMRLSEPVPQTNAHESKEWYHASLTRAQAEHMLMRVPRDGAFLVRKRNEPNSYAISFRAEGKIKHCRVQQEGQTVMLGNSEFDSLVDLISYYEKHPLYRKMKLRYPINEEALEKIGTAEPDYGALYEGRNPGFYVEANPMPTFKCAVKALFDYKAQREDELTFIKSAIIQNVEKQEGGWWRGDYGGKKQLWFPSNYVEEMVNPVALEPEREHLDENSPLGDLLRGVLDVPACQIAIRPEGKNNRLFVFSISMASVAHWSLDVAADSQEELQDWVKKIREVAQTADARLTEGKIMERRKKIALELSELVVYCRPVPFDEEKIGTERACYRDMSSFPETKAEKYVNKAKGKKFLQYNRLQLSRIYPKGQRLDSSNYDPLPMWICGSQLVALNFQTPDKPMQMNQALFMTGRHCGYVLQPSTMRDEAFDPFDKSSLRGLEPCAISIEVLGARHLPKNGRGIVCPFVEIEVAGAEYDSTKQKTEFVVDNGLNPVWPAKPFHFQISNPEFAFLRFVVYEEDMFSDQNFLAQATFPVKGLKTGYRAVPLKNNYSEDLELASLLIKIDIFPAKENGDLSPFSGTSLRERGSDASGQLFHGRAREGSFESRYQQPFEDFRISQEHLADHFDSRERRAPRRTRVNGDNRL
# PLCb3 inh = human PLC-beta3 inhibitors, primary screen, biochemical, fluorescence. 1-phosphatidylinositol 4,5-bisphosphate phosphodiesterase beta-3 (Homo sapiens), Q01970. Purified PLC-beta3, fluorogenic substrate. inhibition, % at 12.2 µM. actives 0.18% (n = 370,000). AID 720704, 2013;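 also: 0% = median of compound wells on plate and 100% = full blocker control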
# PLCg1 ctr = PLC-gamma1 enzyme inhibitors, counter-screen for PLC-beta3 inhibitor project, biochemical, fluorescence; purified PLC-gamma1, fluorogenic substrate; AID 743258, 2014; shares compounds with PLC-gamma1 inh; actives 3.1% (n = 3,300); inhibition, % at 12.3 µM; in the data active = inhibition above about 9.5%
# PLCbeta3 conf = PLC-beta3 inhibitor confirmation, biochemical, fluorescence, purified enzyme; shares compounds with PLC-gamma1 inh; fluorogenic substrate fluorescence; inhibition, % at 12.3 µM; actives 1% (n = 3,300); AID 743261, 2014
# Active calls of the source: *; / = no result given. Rows were chosen to be rich in hits. Some 1.7% of all compounds tested hit in one or more screens of this group. Rule as the data show it, unless noted: active = inhibition above about 11%; inactive = the rest.
SMILES,UCH37 DUB inh,Rpn11 inh,PLC-gamma1 inh,PLCb3 inh,PLCg1 ctr,PLCbeta3 conf
ON=C(c1ccc(Cl)cc1)C1CC1c1ccccc1 (stereo not drawn),5,/,/,/,/,/
CCOc1ccc(/C=C/c2c([N+](=O)[O-])c(=O)n(C)c(=O)n2C)cc1,6,1,11*,4,2,2
CC(=NNC(=S)Nc1ccc(C)cc1)c1cccc(N)c1,-17,/,/,/,/,/
COC(=O)c1ccc(NC(=O)CN(C)S(=O)(=O)c2ccc(OC)c(C)c2)cc1,1,1,9.6*,-1,-10,-4
Cn1c(=O)oc2cc(S(=O)(=O)N3CCC(C(=O)N4CCN(c5ccccc5)CC4)CC3)ccc21,1,-1,4,3,/,/
COc1ccc(C=Nn2c(-c3cc(C)[nH]n3)n[nH]c2=S)cc1,4,/,/,/,/,/
O=C(CN1CCOCC1)Nc1c(C(=O)C2CC2)oc2ccccc12,2,1,0,1,/,/
COc1ccccc1C(=O)NN=Cc1cnc2ccccc2n1,14,/,/,/,/,/
CC1CC(=NNC(=S)NC(C)C)CC(C)(C)C1 (stereo not drawn),2,/,/,/,/,/
O=C(Cc1cccs1)N1CCC(c2nc3c(nnn3Cc3ccccc3Cl)c(=O)[nH]2)CC1,2,-10,18*,17*,11*,16*
COc1cccc(C(=O)N(CN2CCCC2=O)c2cccc(Cl)c2)c1,6,0,11*,6,-2,0
Cc1ccc(C)c(OCC(O)CN2CCC(C)CC2)c1C (stereo not drawn),2,-1,11*,2,-4,-5
Cc1cc(C)n2nc(N)c(N=Nc3ccccc3)c2n1,12,0,2,-3,/,/
O=C(NCCc1nccs1)C1CCC(=O)N(Cc2cccc(C(F)(F)F)c2)C1 (stereo not drawn),-1,-2,13*,4,-6,-1
COc1cccc(OCC(=O)NNC(=O)c2cccs2)c1,1,-1,1,1,/,/
CC1(C)Oc2ccc(C(=O)NN=Cc3ccc(O)cc3)cc2NC1=O,2,/,/,/,/,/
CCCC(=O)NC(c1ccco1)c1cc([N+](=O)[O-])c2cccnc2c1O (stereo not drawn),14,19,14*,4,0,-4
S=C(NCCN1CCCCC1)Nc1ccccc1,2,-3,10*,3,-7,-3
c1ccc(CSc2nnc(SCc3ccccn3)s2)nc1,0,4,11*,14*,-4,-3
COc1cccc(C(=O)NNS(=O)(=O)c2ccccc2)c1,/,-7,12*,3,-5,-2
O=C(CSC1CN(C(c2ccccc2)c2ccccc2)C1)NN=Cc1ccccc1,6,/,/,/,/,/
Cc1ccc(NC(=O)CN(C)C(=O)Cc2ccc(Cl)cc2Cl)cc1,2,5,11*,0,-10,-6
CCCCN(C(=O)COc1ccc(C)cc1OC)c1c(N)n(CCC)c(=O)[nH]c1=O,3,0,12*,-5,-3,-1
C=CCOc1ccc(C=NNC(=O)C(=O)N2CCCCCC2)cc1OC,3,/,/,/,/,/
COc1ccc2nc(N=Cc3cccc(OC)c3O)sc2c1,1,/,/,/,/,/
SMILES,UCH37 DUB inh,Rpn11 inh,PLC-gamma1 inh,PLCb3 inh,PLCg1 ctr,PLCbeta3 conf
CCOc1ccccc1NC(=O)C1CCCN1C(=O)c1cccs1 (stereo not drawn),3,-2,10*,-2,-7,-2
COc1ccc(C=NNc2ncc(-c3ccccc3)cn2)c(OC)c1,1,/,/,/,/,/
CCOC(=O)c1c(C)c(C(=O)Nc2ccc(F)cc2)c(C)n1C,3,13,13*,3,-4,1
CC(=NNc1ccc(Cl)cc1)C(=NO)C(=O)Nc1ccccc1,0,/,/,/,/,/
Cc1cc(C)c(OCCCCN(C)Cc2ccccc2)c(C)c1,7,6,13*,1,-3,1
O=C(O)c1ccc(C=NN2CCN(C3c4ccccc4-c4ccccc43)CC2)cc1,0,/,/,/,/,/
COc1ccccc1C=NNC(=O)CNC(=O)c1ccccc1,2,/,/,/,/,/
COc1ccc(Br)cc1C=c1sc2nc(-c3ccco3)nn2c1=O,-1,/,/,/,/,/
O=C(NCc1ccccn1)C1CCN(Cc2cnn(-c3ccccc3)c2-n2cccc2)CC1,2,4,1,1,/,/
Cc1nn(CC(=O)N2CCN(c3ccccc3)CC2)c(C)c1[N+](=O)[O-],4,2,0,-6,/,/
NC(=O)NC(=O)COC(=O)c1ccc(Cl)c(S(=O)(=O)N(Cc2ccccc2)c2ccc(Cl)cc2)c1,2,8,6,-1,/,/
O=c1[nH]c2ccc(NC(=NS(=O)(=O)c3ccccc3)c3ccccc3)cc2[nH]1,1,/,/,/,/,/
CCOC(=O)c1c(S(=O)(=O)Nc2ccc(F)cc2Cl)c(C)n(C)c1C,7,10,11*,1,-2,-1
Clc1ccc(-c2c[n+](Cc3ccc(Cl)cc3Cl)c3n2CCCCC3)cc1,/,-6,11*,6,-2,0
O=C(Nn1c(C2CCC2)nc2ccccc2c1=O)c1cccs1,2,8,9,15*,-6,-4
Cc1sc2nc(SCC(=O)Nc3ccccc3F)[nH]c(=O)c2c1C,0,0,0,-8,/,/
COc1ccc(C(C)=NNC(=O)c2ccc(CSc3nncn3C)cc2)cc1,6,/,/,/,/,/
C(/C=C/c1ccccc1)=NNc1nncc(-c2ccccc2)n1,10,/,/,/,/,/
N/C(=N\OC(=O)c1ccc2c(c1)OCO2)c1ccncc1,2,0,13*,-5,-4,-2
O=C(NN=Cc1ccc(N2CCOCC2)cc1)c1cccs1,-5,/,/,/,/,/
CN(C)c1ccc(C=NNC(=O)COc2ccccc2)cc1,-113,/,/,/,/,/
CCC(CC)C(=O)Nc1cccc(C(C)=NNC(=O)c2ccccc2Cl)c1,2,/,/,/,/,/
COc1ccccc1OCC(=O)NC1CCCCCC1,1,-4,1,0,/,/
O=C(O)CCC(=NNC(=O)CNC(=O)C(c1ccccc1)c1ccccc1)c1ccccc1,3,/,/,/,/,/
COc1ccc(OCC(=O)NC2CCCCCCC2)cc1,3,-5,11*,-4,-3,-2
CCCC(O)(CCC)C(=O)NN(C(=O)CCl)c1ccccc1,0,-8,9.7*,2,-2,-2
CC1CCCN(C(=O)C23CCC(C)(C(=O)C2)C3(C)C)C1 (stereo not drawn),4,2,5,11*,4,7
O=C(NN=Cc1ccc([N+](=O)[O-])cc1)c1cccc2cc[nH]c12,2,/,/,/,/,/
